Bioassay records deposited in PubChem by Sanford-Burnham Center for Chemical Genomics.
In the library only some 2.5% were active in any assay of this set; here they are far more common.
FLuc inhib CS: firefly luciferase enzyme inhibitors, primary screen, artefact control for luciferase-based inhibitor screens, biochemical, luminescence, ATPLite; Luciferin 4-monooxygenase (Photinus pyralis), P08659; 10 min; inhibition, % at 10 µM; hit rate 1.5% among 200,000; AID 1006, 2008;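 active = inhibition above about 50% when tested at 10 µM, limit read from the data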
Target sequence (P08659 whole entry, looked up): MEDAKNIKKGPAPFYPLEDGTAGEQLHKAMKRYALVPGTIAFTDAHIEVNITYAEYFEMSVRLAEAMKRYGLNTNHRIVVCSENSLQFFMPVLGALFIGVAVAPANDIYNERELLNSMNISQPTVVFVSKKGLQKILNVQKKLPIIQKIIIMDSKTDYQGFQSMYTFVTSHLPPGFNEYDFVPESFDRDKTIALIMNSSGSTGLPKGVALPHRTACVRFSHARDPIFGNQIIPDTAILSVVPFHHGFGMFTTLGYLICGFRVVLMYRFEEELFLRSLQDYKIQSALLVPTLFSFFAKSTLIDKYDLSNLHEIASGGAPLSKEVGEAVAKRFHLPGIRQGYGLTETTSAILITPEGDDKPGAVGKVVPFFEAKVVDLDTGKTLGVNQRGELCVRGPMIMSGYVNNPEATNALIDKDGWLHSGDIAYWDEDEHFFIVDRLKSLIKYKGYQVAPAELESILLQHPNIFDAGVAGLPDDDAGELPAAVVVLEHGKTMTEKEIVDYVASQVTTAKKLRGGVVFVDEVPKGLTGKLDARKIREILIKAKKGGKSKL
Diaphorase inh: diaphorase inhibitors and chemical oxidizers, primary screen, counter-screen for diaphorase-coupled primary assays, biochemical, uHTS, resorufin fluorescence; diaphorase resazurin-to-resorufin fluorescence, NADH, 16 min; bacterial (C. kluyveri) enzyme, not human; inhibition, % at 20 µM; hit rate 0.69% among 190,000; AID 1217, 2008;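 active = primary screen inhibition at 20 µM above a set limit, cut at about 50% in these data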
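Test system: diaphorase enzyme from Clostridium kluyveri; amount: diaphorase at 0.14 U/mL in enzyme working solution; detection: fluorescence of resorufin formed from resazurin, Ex 544/Em 590 nm; times: reaction incubation of 16 min at room temperature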
FLuc stim CS: FLuc activators, initial screening, artefact control for FLuc-dependent activation tests, biochemical, ATPlite luminescence | Luciferin 4-monooxygenase (Photinus pyralis), P08659 | ATPlite luciferase biochemical, 10 min; 0 = ATP-free wells, 1 = DMSO control | activation factor at 10 µM | 200,000 tested, under 10 active | AID 1027, 2008;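 active = luciferase activation factor, scaled between plate controls, of at least 2 with compound at 10 µM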
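System: cell-free luciferase reagent; medium: PBS as buffer for the ATP substrate; doses: test compounds dosed from 2 mM stocks in 100% DMSO; incubation: 10 min, room temperature; measured by: luminescence from luciferase reaction; read-out: luciferase activation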
Diaphorase act: compounds boosting diaphorase resazurin reduction – biochemical, uHTS, resorufin fluorescence, counter-screen for diaphorase-coupled primary assays, primary screen | Diaphorase/resazurin coupled assay, 16 min; hits give high values; 1 = vehicle wells, 0 = NADH-free wells | activation factor at 20 µM | hit rate 0.005% among 190,000 | AID 1229, 2008;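 active = diaphorase activity raised at least twofold by the compound at 20 µM; inactive = activation factor below 2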
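Test system: Clostridium kluyveri diaphorase, purified enzyme; input: enzyme 0.07 U/mL final; buffer or medium: 50 mM HEPES pH 7.4 with 4.542 mM MgCl2, 0.005% Tween 20; also added: 0.114 mM NADH and 0.1 mM resazurin, final amounts; schedule: 16 min enzyme reaction, ambient temperature; technique: fluorescence of resorufin, 544 nm excitation, 590 nm emission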
PMI act hi M6P: human PMI activators, high substrate, primary screen, biochemical, fluorescence intensity, near-saturating mannose 6-phosphate. coupled PMI enzyme assay, resazurin fluorescence, 20 min; hits give high values; 1 = untreated enzyme, 0 = substrate-free blank. activation factor at 20 µM. hit rate 0.34% among 190,000. AID 1216, 2008;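 active = activation factor of 2 or more at 20 µM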
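Test system: human phosphomannose isomerase with PGI, G6PDH, diaphorase coupling enzymes; Amount: PMI at 15 ng/mL final; Reagent: Mannose-6-phosphate 1.0 mM (near-saturating) plus 0.22 mM NADP+; Timing: 20 min, room temperature; Technique: resorufin fluorescence at Ex 544/Em 590 nm; Dosing: 20 µM single dose.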
PMI act: activators of human PMI, primary screen, biochemical, fluorescence intensity, near-Km mannose 6-phosphate | AID 1214, 2008 | activation factor at 20 µM | purified human PMI, coupled resazurin fluorescence, 20 min; hits give high values; 1 = vehicle control, 0 substrate-free wells | hit rate 0.005% among 190,000 | Mannose-6-phosphate isomerase (Homo sapiens), P34949;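 active = activation factor of 2 or more at 20 µM, relative to plate controls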
A number is an active result; i = inactive; nt = no result shown.

SMILES	FLuc inhib CS	Diaphorase inh	FLuc stim CS	Diaphorase act	PMI act hi M6P	PMI act
Cn1c(O)c(N=NC(=O)c2ccco2)c2ccccc21	64	i	i	i	i	i
O=C(NCCc1ccccc1)c1ccncc1	i	i	i	i	i	i
C=C(C)CNC(=S)Nc1nc2c(cc1C(=O)OCC)CCCC2	i	i	i	i	i	i
Cc1cccc(C(=O)OCc2cncs2)c1	i	i	i	i	i	i
CSc1nnc(-c2ccccc2SC)o1	i	i	i	i	i	i
O=C1N=C(N2CCOCC2)S/C1=C1\C(=O)N(Cc2ccccc2)c2ccc(Br)cc21	i	i	i	i	i	i
CCCC(=O)Nc1cccc(-c2nc3ccccc3c(=O)o2)c1	53.6	i	i	i	i	i
Cc1ccc2nc(-c3ccc(NS(=O)(=O)c4ccc(F)c(F)c4)cc3)sc2c1	55	i	i	i	i	i
CCOC(=O)C1CCN(c2ncnc3c2cnn3-c2ccc(Cl)cc2)CC1	i	i	i	i	i	i
CN(C)c1ccc(-c2nnc(-c3cccs3)o2)cc1	72	i	i	i	i	i
Clc1ccc(-c2nnc(SCc3nc4ccccc4[nH]3)o2)c(Cl)c1	i	i	i	i	i	i
CCOc1ccc(/C=N/Nc2ccccn2)cc1	82.0	i	i	i	i	i
COc1ccc(-c2cn3c(C)c(C(=O)Nc4ccncc4)sc3n2)cc1	i	i	i	i	i	i
CCN(CC)C(=O)C(=O)c1cn(CC(=O)N2CCc3ccccc3C2)c2ccccc12	i	i	i	i	i	i
COCCN=c1scc(-c2cccs2)n1/N=C/c1ccc(O)c(O)c1O	i	69	i	i	i	i
CCC(C)(C)n1nnnc1C(c1cc2cc(C)ccc2[nH]c1=O)N1CCCc2ccccc21 (configuration not stated)	i	70	i	i	i	i
O=C(/C=C\c1ccccc1OC(=O)c1ccccc1F)c1cc2ccccc2o1	i	i	i	i	i	i
Cc1ccc(CNC(=O)CCC2CCCN(Cc3ccc4cccc(F)c4n3)C2)o1 (configuration not stated)	i	i	i	i	i	i
CCOC(=O)C(=O)N=Nc1c(O)n(C)c2ccccc12	i	i	i	i	i	i
Cc1ccc(-c2cc(C(=O)n3cnc4ccccc43)c3ccccc3n2)cc1C	69	i	i	i	i	i
Cc1ccc(-n2c(C)cc(C(=O)COC(=O)c3ccc[nH]c3=O)c2C)cc1	81.2	i	i	i	i	i
Cc1ccc2[nH]c(=O)c(C(c3nnnn3Cc3ccccc3)N3CCc4ccccc43)cc2c1 (configuration not stated)	i	i	i	i	i	i
COc1cccc(NC(=O)COc2ccccc2C(N)=O)c1	68.1	i	i	i	i	i
O=C1N=C2N(CCN3CCCCC3)c3ccccc3N2/C1=C\c1ccc([N+](=O)[O-])o1	i	nt	i	nt	nt	nt
COc1ccc(/C=C(/NC(=O)c2cccc([N+](=O)[O-])c2)C(=O)O)cc1	i	i	i	i	2	i
